Assay outcomes deposited in PubChem BioAssay by several laboratories.
SR-BI DiI-HDL act = activators of SR-BI mediated DiI-HDL uptake, primary screen, ldlA[mSR-BI] CHO cells, DiI fluorescence. 3 h; 100 = double the neutral-control signal. activation, % at 12.5 µM. 320,000 tested, 0.096% active;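 active = mean replicate activation of at least 60% and every replicate at or above 60%; inconclusive = mean or all-replicate condition met, but not both; inactive = mean below 60% and not all replicates reaching 60%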
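system = CHO ldlA[mSR-BI] cells, LDL receptor-null, SR-BI overexpressing | medium = Ham's F12 with 0.5% BSA, HEPES 25 mM, pH 7.4 | probe or stimulus = DiI-HDL 10 µg/mL | compound dosing = single-point compound dose | incubation = compound exposure 3 h, 37 °C | technique = DiI fluorescence, bottom read | read-out = cell-associated DiI fluorescence as measure of HDL uptake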
m5-HT2A agonist = mouse Htr2a agonists via beta-arrestin recruitment, primary screen, cell-based, luminescence; 5-hydroxytryptamine receptor 2A (Mus musculus), P35363; CHO-K1 mHTR2A beta-arrestin complementation; percent of 30 µM serotonin response; activation, % at 7.6 µM; 360,000 tested, 0.66% active;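 active = activation above a run cutoff, the mean activation of all tested compounds plus 3 SD, cut at about 14% in these data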
Ins promoter up = insulin promoter activators in MIN6 cells, imaging, high-content screening, mouse beta cells; MIN6 insulin promoter-GFP reporter; hits give high values; z-score at 5 µM; 190,000 tested, 0.3% active;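 active = z-score above 3 at 5 µM with at least 500 cells counted in the well; inconclusive = wells under 500 cells, flagged as cytotoxic or low count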
SR-BI DiI inh = inhibitors of SR-BI mediated HDL lipid uptake, primary screen, ldlA[mSR-BI] cells, fluorescence, single point; inhibition, % at 12.5 µM; ldlA[mSR-BI] CHO cells, DiI-HDL uptake fluorescence, 3 h; AID 488896, 2010; 320,000 tested, 0.96% active;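 active = mean replicate inhibition of at least 70% and a set share of replicates each scoring 70 or more; inconclusive = meets just one of the two criteria; inactive = fails both criteria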
Target sequence (Q61009 whole entry, looked up): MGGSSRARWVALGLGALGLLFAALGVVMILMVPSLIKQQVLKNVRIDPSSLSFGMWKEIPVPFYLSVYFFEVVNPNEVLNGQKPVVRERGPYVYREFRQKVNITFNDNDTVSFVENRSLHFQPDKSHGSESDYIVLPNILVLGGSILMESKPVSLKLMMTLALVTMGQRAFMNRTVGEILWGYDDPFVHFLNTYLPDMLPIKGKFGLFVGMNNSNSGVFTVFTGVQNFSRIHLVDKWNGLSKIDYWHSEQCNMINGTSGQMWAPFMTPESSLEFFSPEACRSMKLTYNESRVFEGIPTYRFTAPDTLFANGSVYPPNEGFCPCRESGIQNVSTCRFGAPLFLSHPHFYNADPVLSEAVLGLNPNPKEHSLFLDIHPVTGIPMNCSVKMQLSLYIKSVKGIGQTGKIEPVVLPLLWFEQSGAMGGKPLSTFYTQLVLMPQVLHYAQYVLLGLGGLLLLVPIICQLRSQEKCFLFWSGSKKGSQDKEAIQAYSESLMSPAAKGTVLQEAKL
Calb FLC = C. albicans growth inhibition with fluconazole, primary screen, CaCi-2 strain, Alamar Blue fluorescence; C. albicans CaCi-2 + fluconazole, 48 h; growth inhibition, % (test concentration not listed); 300,000 tested, 0.57% active;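 active = growth inhibition above about 58% in most replicates, limit read from the data, passing the limit was not always enough; inconclusive = exactly half the replicates above a set limit; inactive = most replicates below a set limit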;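 note: all wells also contain fluconazole at 8 µg/ml as a sub-toxic cotreatment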
beta cell repl = inducers of MIN6 beta-cell proliferation, primary screen, ATP luminescence, uHTS; MIN6 cells proliferation, ATPlite luminescence, 48 h; cells starved in 0.2% serum; 100% = growth in 10% serum; proliferation, % at 10 µM; 330,000 tested, 0.29% active;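 active = compounds whose signal lies at least 3.5 SD above the mean of all wells on their plate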
Of the large screens only hits and unclear results are named; the others gave an inactive call. An excerpt weighted towards active compounds, which were near 2.4% of everything screened.

CCOC(=O)Cc1csc(NC(=O)c2csc(C)c2)n1	none
COc1ccc(N2CCN(C(=O)CNC(=O)c3cn(-c4ccccc4OC)c(=O)c4ccccc34)CC2)cc1	SR-BI DiI inh 74
CS/C(=N\S(=O)(=O)c1cccs1)Nc1ccc(Cl)cc1	Calb FLC 85
CC1C(c2ccccc2)N(C)C(c2ccccc2)C(C)C1(O)C#Cc1ccccc1 (configuration not stated)	none (no result: Calb FLC)
O=C(Cn1c(NCCO)nc2ccccc21)c1ccco1	SR-BI DiI-HDL act 61
CCC1NC(=O)c2cc3ccccc3cc2-n2c1nc1cc(OC)c(OC)cc1c2=O (configuration not stated)	none (no result: SR-BI DiI-HDL act, Ins promoter up, SR-BI DiI inh, Calb FLC, beta cell repl)
COc1ccc(CNC(=O)C2=C(C)C(=O)OC23CCC(C)CC3)cc1 (configuration not stated)	none
Cc1ccc(S(=O)(=O)Nc2ccc3cn[nH]c3c2)c(C)c1	none (no result: Ins promoter up, Calb FLC)
CCCCC(=O)NC(c1ccc(N(CC)CC)cc1)c1ccc2cccnc2c1O (configuration not stated)	Calb FLC 121.0 (no result: Ins promoter up)
COc1cc(NC(=O)c2ccc(Br)o2)ccc1NC(=O)C(C)C	SR-BI DiI inh 71
CC(C)CCOC(=O)C1C(c2ccccc2)C(C(=O)O)C1c1ccccc1 (configuration not stated)	Calb FLC 93 (no result: Ins promoter up)
COc1ccc(C2CC3(CC(C)(C)NC(=S)N3)Oc3cc(O)cc(C)c32)cc1 (configuration not stated)	none
CSCCNC(=O)Nc1c(-c2c(Cl)cccc2Cl)noc1C	SR-BI DiI-HDL act 142
Cc1cccc(C)c1OCC(=O)N1CC2(C)CC1CC(C)(C)C2 (configuration not stated)	none
CCOC(=O)C1=C[C@@H](C2CCCCC2)N(S(=O)(=O)c2ccc([N+](=O)[O-])cc2)[C@H]1c1ccccc1	none (no result: SR-BI DiI-HDL act, Ins promoter up, SR-BI DiI inh, Calb FLC, beta cell repl)
OC(c1cc(C(F)(F)F)nc2c(Cl)cc(Cl)cc12)C1CCCCN1 (configuration not stated)	SR-BI DiI-HDL act 66
COc1cc(C(=O)N2CCCc3ccccc32)c([N+](=O)[O-])cc1OC	none (no result: Ins promoter up)
CCOc1ccc(C(=O)Nc2cccc(-c3ccc(N4CCOCC4)nn3)c2)cc1OCC	SR-BI DiI inh 90 (no result: Ins promoter up)
CN(c1cccc(NC(=O)CN(c2ccc(C34CC5CC(CC(C5)C3)C4)cc2)S(C)(=O)=O)c1)S(C)(=O)=O	SR-BI DiI-HDL act 76
O=C(N/N=C/c1cc(Cl)ccc1O)C(=O)Nc1ccccc1OC(F)(F)C(F)F	Ins promoter up inconclusive, SR-BI DiI inh 119 (no result: Calb FLC, beta cell repl)
N#CCC(=O)N/N=C/c1cc([N+](=O)[O-])ccc1N1CCCC1	none
COC(C(=O)Nc1ccnn1C1CCN(Cc2ccc(Cl)s2)CC1)c1ccccc1 (configuration not stated)	none (no result: Ins promoter up)
CCn1c(=O)c2cc(C(=O)NCCC(C)C)sc2c2ccccc21	none (no result: Ins promoter up)
Cc1ccc(NC(=O)CCc2c(C)nn(-c3ccc(N4CCCCC4)nn3)c2C)cc1F	none (no result: Ins promoter up)
CCCCCCSc1nnc2[nH]c(=O)cc(N)n12	Calb FLC 94.3
CC(=O)Nc1sc2c(c1C#N)CCC(C)C2 (configuration not stated)	none
CCOC(=O)c1cnc(-n2cc(C)cn2)nc1Nc1ccccc1OCC	Calb FLC 99
CCOC(=O)N1C2c3ccccc3C(c3ccccc32)N1C(=O)OCC	none (no result: Ins promoter up, Calb FLC, beta cell repl)
Cc1cc(NC(=O)c2cccnc2Cl)ccc1NC(=O)c1cc2ccccc2o1	SR-BI DiI inh 77 (no result: Ins promoter up)
CCN=c1scc(C)n1/N=C/c1ccc(O)c(O)c1O	Calb FLC 88
CN1C(=O)[C@@](O)(c2cn(C)c3ccccc23)c2cc(Br)ccc21	none (no result: SR-BI DiI-HDL act, Ins promoter up, SR-BI DiI inh, Calb FLC, beta cell repl)
Cc1cccc(CS(=O)(=O)Cc2ccc(C(=O)NC3CCCCCC3)o2)c1	none (no result: Ins promoter up)
C=C1c2cccc(C(F)(F)F)c2O[C@H](C(=O)OCC)[C@H]1OC	none (no result: Ins promoter up, Calb FLC, beta cell repl)
COc1ccc(CCNC(=O)c2cccnc2)cc1	none
CCN(CC)c1ccc(C(NC(=O)C(C)C)c2ccc3cccnc3c2O)cc1 (configuration not stated)	none (no result: SR-BI DiI-HDL act, Ins promoter up, SR-BI DiI inh, Calb FLC, beta cell repl)
CC(NC(=O)Nc1nnc(C(F)(F)F)s1)N1C(=O)C2C3C=CC(C3)C2C1=O (configuration not stated)	none
COc1cc(NC(=O)c2ccccc2Cl)ccc1NC(=O)c1ccco1	SR-BI DiI inh 81
Cc1ccccc1Cn1ccc(=NCc2ccccc2)cc1	Ins promoter up inconclusive (no result: SR-BI DiI-HDL act, m5-HT2A agonist, SR-BI DiI inh)
COc1cc(C(=O)Oc2c(CN3CCOCC3)cc(Cl)c3cccnc23)cc(OC)c1OC	Calb FLC 94
COc1cc(NC(=O)c2ccccc2F)ccc1NC(=O)c1cc2ccccc2o1	SR-BI DiI inh 87 (no result: Ins promoter up)
Cc1ccc([N+](=O)[O-])cc1N=C(c1ccc([N+](=O)[O-])cc1)N1CCOCC1	none
Cc1ccc(C(F)(F)F)cc1NC(N)=S	SR-BI DiI inh 77
Cc1[nH]nc(-c2ccc(O)c(C)c2O)c1-c1cnn(-c2ccccc2)c1	Calb FLC 106
Cn1cnc(S(=O)(=O)N2CCCCC2c2cc(C(=O)Nc3ccc(F)c(Cl)c3)no2)c1 (configuration not stated)	none (no result: SR-BI DiI-HDL act, Ins promoter up, SR-BI DiI inh, Calb FLC, beta cell repl)
CC(/C=C/c1ccccc1)=N\NC(N)=S	SR-BI DiI inh 77
COc1ccc(-c2cn3c(C)c(C(=O)Nc4ccncc4)sc3n2)cc1	SR-BI DiI inh 83
Cc1cc(C)c(C#N)c(SCC2COc3ccccc3O2)n1 (configuration not stated)	Ins promoter up 3.5
CC1CCCC(C)N1C(=O)CSc1nnc(-c2cccs2)o1 (configuration not stated)	Ins promoter up 3.5
CCc1c(O)nc(SCC(=O)Nc2ccccc2OC)n(-c2ccccc2C)c1=O	none (no result: Ins promoter up)
Nc1[nH]n2c(=O)cc(-c3ccccc3)nc2c1N=Nc1ccc(S(N)(=O)=O)cc1	none (no result: Ins promoter up)
CCOc1ccc(CN2CCN(CC(O)Cn3c4ccccc4c4ccccc43)CC2)cc1 (configuration not stated)	none
CN(C)CCOCCOc1ccccc1-c1ccccc1	Ins promoter up 4.97
CN(C)c1nc(Cl)nc(N(C#N)CCOc2ccccc2)n1	Calb FLC 113
COc1ccc(C2=NOC(C(=O)N3CCCc4ccccc43)C2)cc1 (configuration not stated)	none
Cc1cc(OCC(=O)OCC(=O)NCC2CCCO2)ccc1Cl (configuration not stated)	none (no result: Ins promoter up, Calb FLC)
Cc1cc(Sc2ncnc(N)c2[N+](=O)[O-])ncn1	Calb FLC 101
CCOC(=O)/C(=N\Nc1cc(Cl)ccc1Cl)N1CCN(CC)CC1	none
